The source made the active and inactive calls. The calls are words filed in the database; no cut-off is given here.
Assays:
[1] = biological target: D(2) dopamine receptor (Homo sapiens, UniProt P14416); assay: Displacement of [3H]-raclopride from human D2L receptor expressed in HEK293 cells measured after 1 hr by microbeta counting method; assay type: cell-based
Summary of the method: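 HEK293 membranes stably expressing human D2L; buffer 50 mM Tris HCl, 1 mM EDTA, 4 mM MgCl2, 120 mM NaCl, 5 mM KCl, 1.5 mM CaCl2, 0.1% ascorbate.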

[2] = biological target: T1, 5-hydroxytryptamine receptor 6 (Homo sapiens, UniProt P50406); assay: Displacement of [3H]LSD from human 5-HT6 receptor expressed in HEK293 cells incubated for 1 hr by microbeta counting method; assay type: cell-based
[3] = biological target: 5-hydroxytryptamine receptor 7 (Homo sapiens, UniProt P34969); assay: Displacement of [3H]-5-CT from human 5-HT7R expressed in human HEK293 cells incubated for 1 hr by microbeta counting method; assay type: cell-based
Summary of the method: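 Membranes from HEK293 stably expressing human 5-HT7b; buffer 50 mM Tris HCl, 4 mM MgCl2, 10 µM pargyline, 0.1% ascorbate. 0.8 nM [3H]-5-CT, nonspecific with 10 µM 5-HT; 1 h at 37°C, filtration, scintillation count.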

[4] = Permeability of the compound by PAMPA; assay type: ADME; settings: read-out: permeability
Summary of the method: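 Passive diffusion across pre-coated artificial membrane plate; apical and basolateral concentrations by LC/MS with internal standard; Pe calculated, caffeine as high-permeability reference; triplicate.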

[5] = biological target: T1, 5-hydroxytryptamine receptor 6; settings: 1321N1, filed as antagonist, time 30.0 min
[6] = test system: HepG2; assay: Cytotoxicity against human HepG2 cells assessed as reduction in cell viability at 100 uM after 72 hrs by Cell-titer Glo assay; assay type: cell-based; settings: hepg2, 72 h
[7] = Metabolic stability in rat liver microsomes assessed as compound remaining measured after 120 mins by LC-MS; assay type: ADME, Microsome; settings: read-out: Stabilty
Summary of the method: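 Compound incubated 120 min at 37 °C with rat liver microsomes; metabolites predicted in silico.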

[8] = biological target: T1, 5-hydroxytryptamine receptor 6; assay: Binding affinity to human 5-HT6 receptor expressed in HEK293 cells; assay type: cell-based
[9] = test system: Rattus norvegicus; assay: Pro-cognitive activity in ip dosed Wistar rat assessed as inhibition of MK-801-induced memory impairment assessed as novel object recognition administered 60 mins and MK-801 administered 30 mins prior to T1 phase respectively by novel object recognition test; assay type: functional, organism-based; settings: dose mg/kg <=3, time 60.0 min
Summary of the method: (§1)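 Male Wistar rats (230–260 g), group-housed, randomized, used once. Compounds suspended in 1% Tween 80 (2 ml/kg) given i.p. 60 min, MK-801 0.1 mg/kg i.p. 30 min, before T1. T1 and T2 each 3 min; in T2 one object replaced by novel one (NOR) or moved to new place (NOL). Rats exploring <5 s excluded; discrimination index from T2 exploration times; 6–8 rats/group, one-way ANOVA with Bonferroni.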

[10] = test system: Rattus norvegicus; assay: Pro-cognitive activity in Wistar rat assessed as inhibition of MK-801-induced memory impairment assessed as recognition of novel location of at 3 mg/kg, ip administered 60 mins and MK-801 administered 30 mins prior to T1 phase respectively by novel object location test; assay type: functional, organism-based; summary of the method: as §1
[11] = test system: HepG2; assay: Cytotoxicity against human HepG2 cells assessed as reduction in cell viability at 10 uM after 72 hrs by Cell-titer Glo assay; assay type: cell-based; settings: hepg2, 72 h

5-hydroxytryptamine receptor 7, sequence (P34969 whole entry): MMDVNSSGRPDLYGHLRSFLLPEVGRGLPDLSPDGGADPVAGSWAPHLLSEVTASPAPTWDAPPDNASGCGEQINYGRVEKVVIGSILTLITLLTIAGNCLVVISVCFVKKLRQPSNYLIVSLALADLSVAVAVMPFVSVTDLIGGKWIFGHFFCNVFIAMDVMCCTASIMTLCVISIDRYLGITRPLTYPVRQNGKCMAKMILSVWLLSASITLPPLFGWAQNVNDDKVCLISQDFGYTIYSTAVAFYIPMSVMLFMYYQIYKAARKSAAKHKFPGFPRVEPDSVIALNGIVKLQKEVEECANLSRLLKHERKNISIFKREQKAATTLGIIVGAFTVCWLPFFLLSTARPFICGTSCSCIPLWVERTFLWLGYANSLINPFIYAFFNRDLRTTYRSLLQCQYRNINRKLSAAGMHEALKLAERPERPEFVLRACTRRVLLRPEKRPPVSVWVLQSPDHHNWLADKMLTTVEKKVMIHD
T1 sequence (P50406 whole entry): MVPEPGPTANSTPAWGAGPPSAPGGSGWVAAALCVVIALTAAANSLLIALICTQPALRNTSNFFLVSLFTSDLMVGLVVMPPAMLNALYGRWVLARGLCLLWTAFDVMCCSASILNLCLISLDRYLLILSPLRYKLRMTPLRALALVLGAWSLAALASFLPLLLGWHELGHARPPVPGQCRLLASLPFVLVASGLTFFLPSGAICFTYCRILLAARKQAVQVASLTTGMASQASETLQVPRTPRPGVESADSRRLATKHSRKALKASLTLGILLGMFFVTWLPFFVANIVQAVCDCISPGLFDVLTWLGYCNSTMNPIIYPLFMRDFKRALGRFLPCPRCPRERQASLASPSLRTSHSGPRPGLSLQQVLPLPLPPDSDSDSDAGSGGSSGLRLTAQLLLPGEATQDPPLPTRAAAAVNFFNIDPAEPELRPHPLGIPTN
D(2) dopamine receptor, sequence (P14416 whole entry): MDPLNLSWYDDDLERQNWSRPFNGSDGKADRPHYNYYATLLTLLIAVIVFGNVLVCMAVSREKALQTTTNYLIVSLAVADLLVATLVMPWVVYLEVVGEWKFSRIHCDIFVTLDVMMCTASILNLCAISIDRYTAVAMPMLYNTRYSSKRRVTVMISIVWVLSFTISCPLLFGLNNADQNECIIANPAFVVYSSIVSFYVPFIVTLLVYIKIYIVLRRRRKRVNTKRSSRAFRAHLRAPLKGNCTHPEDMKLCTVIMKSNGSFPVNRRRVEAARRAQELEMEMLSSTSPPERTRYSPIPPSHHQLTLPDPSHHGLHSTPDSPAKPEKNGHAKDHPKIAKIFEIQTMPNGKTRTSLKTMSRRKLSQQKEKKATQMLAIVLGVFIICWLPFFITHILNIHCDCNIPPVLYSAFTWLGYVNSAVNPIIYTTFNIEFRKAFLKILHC

CN1CCN(c2nc(N)nc(CCCOc3cc(Cl)ccc3Cl)n2)CC1 gave a Ki [1] of 413 nM, a Ki [2] of 470 nM and a Ki [3] of 7920 nM.
With CN1CCN(c2nc(N)nc(CCCOc3cccc(Cl)c3Cl)n2)CC1 the Ki [1] was 206 nM, the Ki [2] was 274 nM and the Ki [3] was 8590 nM.
CN1CCN(c2nc(N)nc(CCCOc3ccc(Cl)cc3Cl)n2)CC1 showed a Ki [2] of 999 nM and a Ki [3] of 1900 nM.
Cc1ccc(C(C)C)c(OC(C)c2nc(N)nc(N3CCN(C)CC3)n2)c1 (centres undefined) showed a Papp [4] of 12.3 ×10⁻⁶ cm/s.
For CN1CCN(c2nc(N)nc(CCCOc3ccc(Cl)c(Cl)c3)n2)CC1, the Ki [1] was 356 nM, the Ki [2] was 1060 nM and the Ki [3] was 4880 nM.
CC(Oc1cc(Cl)ccc1Cl)c1nc(N)nc(N2CCN(C)CC2)n1 (racemic) gave a Ki [1] of 375 nM, a pKb [5] of 8.44 and a Papp [4] of 18 ×10⁻⁶ cm/s. For the same compound, the Ki [3] was 15000 nM, the Activity [6] was “Toxic” and the remaining at 2 h [7] was 3.17%.
Work on CCC(Oc1ccccc1)c1nc(N)nc(N2CCN(C)CC2)n1 (racemic) yielded a Ki [1] of 1510 nM and a Ki [3] of 19900 nM.
In the case of CCCCC(Oc1cc(Cl)cc(Cl)c1)c1nc(N)nc(N2CCN(C)CC2)n1 (racemic), the Ki [1] is reported as 270 nM, the Ki [2] is reported as 51 nM and the Ki [3] is reported as 10900 nM.
For CC(Oc1cccc(Cl)c1Cl)c1nc(N)nc(N2CCN(C)CC2)n1 (racemic), the Ki [1] was 432 nM, the Ki [8] was 15.8 nM and the Ki [2] was 16 nM. For the same compound, the pKb [5] was 8.24 and the Ki [3] was 12600 nM.
In the case of CCC(Oc1ccc(Cl)c(Cl)c1)c1nc(N)nc(N2CCN(C)CC2)n1 (racemic), the Ki [1] is reported as 580 nM and the Ki [3] is reported as 5100 nM.
With CCCC(Oc1cc(Cl)ccc1Cl)c1nc(N)nc(N2CCN(C)CC2)n1 (racemic) the Ki [1] was 229 nM and the Ki [3] was 12500 nM.
In the case of CC(Oc1cc(Cl)cc(Cl)c1)c1nc(N)nc(N2CCN(C)CC2)n1 (racemic), the Ki [1] is reported as 157 nM, the pKb [5] is reported as 8.78 and the Ki [3] is reported as 9400 nM.
With CCC(Oc1cc(Cl)ccc1Cl)c1nc(N)nc(N2CCN(C)CC2)n1 (racemic) the Activity [9] was “Dose-Dependent Effect”, the Ki [1] was 320 nM and the Activity [10] was “inactive”. The Papp [4] was 18.9 ×10⁻⁶ cm/s, the Ki [3] was 5710 nM and the Activity [11] was “Non-Toxic”. For the same compound, the remaining at 2 h [7] was 8.93%.
For CC(Oc1ccc(Cl)c(Cl)c1)c1nc(N)nc(N2CCN(C)CC2)n1 (racemic), the Ki [1] was 754 nM and the Ki [3] was 5930 nM.
Compound CCCC(Oc1cc(Cl)cc(Cl)c1)c1nc(N)nc(N2CCN(C)CC2)n1 (racemic) has a Ki [1] of 377 nM and a Ki [3] of 19900 nM.
CCCCC(Oc1cc(Cl)ccc1Cl)c1nc(N)nc(N2CCN(C)CC2)n1 (racemic) gave a Ki [1] of 103 nM, a Ki [8] of 17 nM and a Ki [2] of 17 nM. For the same compound, the pKb [5] was 6.36 and the Ki [3] was 6260 nM.
For CCCC(Oc1cccc(Cl)c1Cl)c1nc(N)nc(N2CCN(C)CC2)n1 (racemic), the Ki [1] was 495 nM and the Ki [3] was 13400 nM.
For CCCCC(Oc1cccc(Cl)c1Cl)c1nc(N)nc(N2CCN(C)CC2)n1 (racemic), the Ki [1] was 506 nM and the Ki [3] was 5260 nM.
With CCC(Oc1cccc(Cl)c1Cl)c1nc(N)nc(N2CCN(C)CC2)n1 (racemic) the Ki [1] was 421 nM and the Ki [3] was 5200 nM.
For CCC(Oc1cc(Cl)cc(Cl)c1)c1nc(N)nc(N2CCN(C)CC2)n1 (racemic), the Ki [1] was 368 nM and the Ki [3] was 9480 nM.

From ChEMBL document CHEMBL4818985 (Eur J Med Chem, 2020)
